Source: ChEMBL document CHEMBL3758073, “Synthesis and Biochemical Evaluation of 3-Phenoxy-1,4-diarylazetidin-2-ones as Tubulin-Targeting Antitumor Agents” (J Med Chem, 2016)
Active and inactive are the calls of the source. The calls are words filed in the database; no cut-off is given here.

Legend:
MCF7 [1] = experiment: Antiproliferative activity against human MCF7 cells assessed as cell viability pre-incubated for 24 hrs with CO2 followed by compound addition after 72 hrs by MTT assay; format: functional, cell-based
Summary of the method: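 MCF-7 grown in Eagle's MEM with 10% FBS, 2 mM L-glutamine, penicillin/streptomycin and 1% non-essential amino acids. Cells seeded at 2.5 x 10⁴ cells/mL, 24 h at 37 °C, then dosed from ethanol stocks over 1 nM–100 µM (vehicle 1% v/v ethanol) for 72 h. MTT at 1 mg/mL final, 2 h in the dark, DMSO solubilisation. Viability set against untreated controls; IC50 is the mean of three experiments in triplicate.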

MCF7 [2] = experiment: Cytotoxicity against human MCF7 cells assessed as induction of cell death at 10 uM after 72 hrs by LDH assay; format: cell-based; settings: mcf7, 72 h
Summary of the method: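 Cell death in MCF-7 measured by LDH release. Seeding and dosing as for the MTT assay; after 72 h, lysis solution added to blank wells for 1 h to give 100% death. Supernatant mixed with substrate (INT to formazan) for 30 min at rt in the dark, then stopped and read at 490 nm. Percentage cell death reported at 10 μM; assays in triplicate.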

Tubulin (Sus scrofa) = Tubulin (Sus scrofa) (UniProt P02554+P02550); experiment: Inhibition of porcine tubulin polymerization assessed as inhibition of tubulin assembly Vmax rate at 10 uM by spectrophotometric analysis; format: protein assay
Sequence of Tubulin (Sus scrofa) (P02550 whole entry, looked up): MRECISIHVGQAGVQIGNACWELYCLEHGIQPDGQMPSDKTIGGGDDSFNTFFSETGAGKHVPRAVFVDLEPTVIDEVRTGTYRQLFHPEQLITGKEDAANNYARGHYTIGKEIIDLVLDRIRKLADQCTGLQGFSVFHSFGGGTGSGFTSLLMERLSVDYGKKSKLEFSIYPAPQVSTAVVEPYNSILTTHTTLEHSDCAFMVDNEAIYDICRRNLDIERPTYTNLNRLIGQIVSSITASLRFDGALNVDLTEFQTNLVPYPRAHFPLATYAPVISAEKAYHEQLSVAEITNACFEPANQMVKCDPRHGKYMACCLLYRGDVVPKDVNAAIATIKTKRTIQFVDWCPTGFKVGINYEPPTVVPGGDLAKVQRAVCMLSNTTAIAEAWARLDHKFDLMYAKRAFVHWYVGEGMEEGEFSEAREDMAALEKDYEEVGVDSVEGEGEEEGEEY
Sequence of Tubulin (Sus scrofa) (P02554 whole entry, looked up): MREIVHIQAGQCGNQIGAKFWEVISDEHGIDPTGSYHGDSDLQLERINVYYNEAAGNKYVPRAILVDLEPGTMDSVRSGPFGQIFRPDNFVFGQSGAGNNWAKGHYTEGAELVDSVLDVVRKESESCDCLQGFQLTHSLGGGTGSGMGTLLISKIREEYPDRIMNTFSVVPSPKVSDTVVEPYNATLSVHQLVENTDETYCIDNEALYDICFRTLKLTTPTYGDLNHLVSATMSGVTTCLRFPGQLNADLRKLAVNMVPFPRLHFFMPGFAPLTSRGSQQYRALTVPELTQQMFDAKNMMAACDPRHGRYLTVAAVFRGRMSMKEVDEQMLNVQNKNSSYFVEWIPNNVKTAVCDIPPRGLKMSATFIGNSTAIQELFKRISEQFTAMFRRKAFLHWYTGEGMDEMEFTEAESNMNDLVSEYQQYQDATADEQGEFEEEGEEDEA
Summary of the method: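 Tubulin polymerisation kit (>97% pure porcine tubulin, OD-based). Tubulin plus GTP at 37 °C with test agent at 10 μM final; 1% v/v ethanol as vehicle. A340 read every 30 s for 60 min at 37 °C. Fold change in Vmax calculated relative to vehicle; mean of three separate experiments.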

MCF7 [3] = experiment: Binding affinity to beta-Tubulin in human MCF7 cells assessed as inhibition of protein-EBI adduct formation at Cys239 and Cys354 at 10 uM pre-incubated for 2 hrs followed by EBI addition after 1.5 hrs by Western blot analysis; format: cell-based
Summary of the method: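 MCF-7 seeded at 5×10^4 cells/well and incubated overnight. Treated 2 h with test agent at 10 μM or with vehicle (0.1% v/v ethanol), then with N,N'-ethylene-bis(iodoacetamide) for a further 1.5 h. Cells washed in ice-cold PBS and lysed in Laemmli buffer. SDS-PAGE, PVDF transfer and β-tubulin immunoblot to detect the faster-migrating β-tubulin–EBI adduct. Three independent experiments.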

COc1ccc([C@@H]2[C@H](Oc3cc(OC)c(OC)c(OC)c3)C(=O)N2c2cc(OC)c(OC)c(OC)c2)cc1O (relative stereo)
IC50 (MCF7 [1]): 33 µM | Activity (MCF7 [2]): 10.9%

COc1cc(N2C(=O)[C@@H](Oc3ccccc3)[C@H]2c2ccc(O)cc2)cc(OC)c1OC (relative stereo)
IC50 (MCF7 [1]): 48 µM | Activity (MCF7 [2]): 0.1%

COc1cc(N2C(=O)[C@@H](Oc3ccccc3)[C@H]2c2ccc3ccccc3c2)cc(OC)c1OC (relative stereo)
IC50 (MCF7 [1]): 282 µM | Activity (MCF7 [2]): 10.7%

COc1cc([N+](=O)[O-])c([C@@H]2[C@H](Oc3ccccc3)C(=O)N2c2cc(OC)c(OC)c(OC)c2)cc1O (relative stereo)
IC50 (MCF7 [1]): 59 µM | Activity (MCF7 [2]): 9.9%

COc1cc(N2C(=O)[C@@H](Oc3ccccc3)[C@H]2c2ccc(N)cc2)cc(OC)c1OC (relative stereo)
IC50 (MCF7 [1]): 160 µM | Activity (MCF7 [2]): 14.7%

COc1ccc([C@@H]2[C@H](Oc3ccccc3)C(=O)N2c2cc(OC)c(OC)c(OC)c2)cc1[N+](=O)[O-] (relative stereo)
IC50 (MCF7 [1]): 69 µM | Activity (MCF7 [2]): 5.3%

COc1cc(N2C(=O)[C@@H](Oc3ccccc3)[C@H]2c2ccc(N=[N+]=[N-])cc2)cc(OC)c1OC (relative stereo)
IC50 (MCF7 [1]): 23 µM | Activity (MCF7 [2]): 5.8%

COc1ccc([C@@H]2[C@@H](Oc3ccccc3)C(=O)N2c2cc(OC)c(OC)c(OC)c2)cc1 (relative stereo)
IC50 (MCF7 [1]): 6.9 µM | Activity (MCF7 [2]): 7.3%

COc1cc(N)c([C@@H]2[C@H](Oc3ccccc3)C(=O)N2c2cc(OC)c(OC)c(OC)c2)cc1O (relative stereo)
IC50 (MCF7 [1]): 20 µM | Activity (MCF7 [2]): 70%

COc1cc(N2C(=O)[C@@H](Oc3ccccc3)[C@H]2c2ccc3c(c2)OCO3)cc(OC)c1OC (relative stereo)
IC50 (MCF7 [1]): 48 µM | Activity (MCF7 [2]): 8.3%

COc1cc(N2C(=O)[C@@H](Oc3ccccc3)[C@H]2c2cc(N)c(OC)c(O)c2)cc(OC)c1OC (relative stereo)
IC50 (MCF7 [1]): 8.8 µM | Activity (MCF7 [2]): 14%

COc1ccc([C@@H]2[C@H](Oc3ccccc3)C(=O)N2c2cc(OC)c(OC)c(OC)c2)c(N)c1O (relative stereo)
IC50 (MCF7 [1]): 19 µM | Activity (MCF7 [2]): 52%

COc1ccc([C@@H]2[C@H](Oc3ccccc3)C(=O)N2c2cc(OC)c(OC)c(OC)c2)cc1NC(=O)CCCc1ccc(N(CCCl)CCCl)cc1 (relative stereo)
IC50 (MCF7 [1]): 145 µM | Activity (MCF7 [2]): 3.2%

COc1cc(N2C(=O)[C@@H](Oc3ccccc3)[C@H]2c2ccc(N(C)C)cc2)cc(OC)c1OC (relative stereo)
IC50 (MCF7 [1]): 31 µM | Activity (MCF7 [2]): 5.9% | fold change (FC) (Tubulin (Sus scrofa)): 0

COc1ccc(N2C(=O)[C@@H](Oc3ccccc3)[C@H]2c2ccc(OC)c(O)c2)cc1 (relative stereo)
IC50 (MCF7 [1]): 49 µM | Activity (MCF7 [2]): 10.4%

COc1ccc([C@@H]2[C@H](Oc3ccccc3)C(=O)N2c2cc(OC)c(OC)c(OC)c2)cc1NC(=O)C(C)N (relative stereo)
IC50 (MCF7 [1]): 9.2 µM

COc1ccc([C@@H]2[C@@H](Oc3ccccc3)C(=O)N2c2cc(OC)c(OC)c(OC)c2)cc1Br (relative stereo)
IC50 (MCF7 [1]): 31 µM | Activity (MCF7 [2]): 3.9%

COc1cc(N2C(=O)[C@@H](Oc3ccccc3)[C@H]2c2cc(O)c(OC)c([N+](=O)[O-])c2)cc(OC)c1OC (relative stereo)
IC50 (MCF7 [1]): 69 µM | Activity (MCF7 [2]): 12.1%

COc1ccc([C@@H]2[C@H](Oc3ccccc3)C(=O)N2c2cc(OC)c(OC)c(OC)c2)cc1F (relative stereo)
IC50 (MCF7 [1]): 6.3 µM | Activity (MCF7 [2]): 70%

CCOC(=O)/C=C/c1ccc([C@@H]2[C@H](Oc3ccccc3)C(=O)N2c2cc(OC)c(OC)c(OC)c2)cc1 (relative stereo)
IC50 (MCF7 [1]): 87 µM

COc1cc(N2C(=O)[C@@H](Oc3ccccc3)[C@H]2c2cccc([N+](=O)[O-])c2)cc(OC)c1OC (relative stereo)
IC50 (MCF7 [1]): 30 µM | Activity (MCF7 [2]): 16.7%

COc1ccc([C@@H]2[C@H](Oc3ccccc3)C(=O)N2c2cc(OC)c(OC)c(OC)c2)cc1OP(=O)(O)O (relative stereo)
IC50 (MCF7 [1]): 42 µM

COc1ccc([C@@H]2[C@H](Oc3ccccc3)C(=O)N2c2cc(OC)c(OC)c(OC)c2)cc1N
IC50 (MCF7 [1]): 12.2 µM | Activity (MCF7 [2]): 7.7%

COc1cc(N2C(=O)[C@@H](Oc3ccccc3)[C@H]2c2ccc(Br)cc2)cc(OC)c1OC (relative stereo)
IC50 (MCF7 [1]): 48 µM

COc1ccc([C@@H]2[C@H](Oc3ccccc3)C(=O)N2c2cc(OC)c(OC)c(OC)c2)cc1 (relative stereo)
IC50 (MCF7 [1]): 35 µM | Activity (MCF7 [2]): 6.5%

COc1ccc([C@@H]2[C@@H](Oc3ccccc3)C(=O)N2c2cc(OC)c(OC)c(OC)c2)cc1NC(=O)C(C)N (relative stereo)
IC50 (MCF7 [1]): 0.23 µM

COc1cc(N2C(=O)[C@@H](Oc3ccccc3)[C@H]2c2cccc(N)c2)cc(OC)c1OC (relative stereo)
IC50 (MCF7 [1]): 17 µM | Activity (MCF7 [2]): 48%

COc1cc2c(c(OC)c1OC)-c1ccc(OC)c(=O)cc1[C@@H](NC(C)=O)CC2
Activity (MCF7 [3]): Active

COc1ccc([C@@H]2[C@H](Oc3ccccc3)C(=O)N2c2cc(OC)c(OC)c(OC)c2)cc1Br (relative stereo)
IC50 (MCF7 [1]): 5.1 µM | Activity (MCF7 [2]): 6.4%

O=C(O)CCCc1ccc(N(CCCl)CCCl)cc1 [CHLORAMBUCIL]
IC50 (MCF7 [1]): 97 µM | Activity (MCF7 [2]): 8%

COc1cc([C@@H]2[C@H](Oc3ccccc3)C(=O)N2c2cc(OC)c(OC)c(OC)c2)ccc1O (relative stereo)
IC50 (MCF7 [1]): 32 µM | Activity (MCF7 [2]): 5.1%

COc1cc(N2C(=O)[C@@H](Oc3ccccc3)[C@H]2c2ccc(O)c(O)c2)cc(OC)c1OC (relative stereo)
IC50 (MCF7 [1]): 4.5 µM | Activity (MCF7 [2]): 6%

COc1ccc([C@@H]2[C@H](Oc3ccccc3)C(=S)N2c2cc(OC)c(OC)c(OC)c2)cc1O (relative stereo)
IC50 (MCF7 [1]): 7.5 µM | Activity (MCF7 [2]): 4.8%

COc1cc(N2C(=O)[C@@H](Oc3ccccc3)[C@H]2c2ccc([N+](=O)[O-])cc2)cc(OC)c1OC (relative stereo)
IC50 (MCF7 [1]): 63 µM | Activity (MCF7 [2]): 27%

COc1ccc([C@@H]2[C@H](Oc3ccccc3)C(=O)N2c2cc(OC)c(OC)c(OC)c2)cc1OC(=O)CCCc1ccc(N(CCCl)CCCl)cc1 (relative stereo)
IC50 (MCF7 [1]): 0.41 µM | Activity (MCF7 [2]): 8%

COc1cc(N2C(=O)[C@@H](Oc3ccccc3)[C@H]2c2cccc(O)c2)cc(OC)c1OC (relative stereo)
IC50 (MCF7 [1]): 54 µM | Activity (MCF7 [2]): 22%

COc1ccc([C@@H]2[C@H](Oc3ccccc3)C(=O)N2c2cc(OC)c(OC)c(OC)c2)c([N+](=O)[O-])c1O (relative stereo)
IC50 (MCF7 [1]): 89 µM | Activity (MCF7 [2]): 12.7%

COc1ccc([C@@H]2[C@@H](Oc3ccccc3)C(=O)N2c2cc(OC)c(OC)c(OC)c2)cc1[N+](=O)[O-] (relative stereo)
IC50 (MCF7 [1]): 4.1 µM | Activity (MCF7 [2]): 5.2%

COc1cc(N2C(=O)[C@H](Oc3ccccc3)[C@H]2c2ccc(C#N)cc2)cc(OC)c1OC (relative stereo)
IC50 (MCF7 [1]): 168 µM | Activity (MCF7 [2]): 2.1% | fold change (FC) (Tubulin (Sus scrofa)): 0

COc1cc(N2C(=O)[C@@H](Oc3ccccc3)[C@H]2c2ccc(SC)cc2)cc(OC)c1OC (relative stereo)
IC50 (MCF7 [1]): 7.7 µM | Activity (MCF7 [2]): 8.1%

COc1cc(N2C(=O)[C@@H](Oc3ccccc3)[C@H]2c2ccc(C#N)cc2)cc(OC)c1OC (relative stereo)
IC50 (MCF7 [1]): 31.6 µM | Activity (MCF7 [2]): 4.8%

COc1ccc([C@@H]2[C@H](Oc3ccccc3)CN2c2cc(OC)c(OC)c(OC)c2)cc1O
IC50 (MCF7 [1]): 3.3 µM | Activity (MCF7 [2]): 19.8%

COc1cc(N2C(=O)[C@@H](Oc3ccccc3)[C@H]2c2ccc([S+](C)[O-])cc2)cc(OC)c1OC (relative stereo)
IC50 (MCF7 [1]): 20 µM | Activity (MCF7 [2]): 1.7%

COc1cccc([C@@H]2[C@H](Oc3ccccc3)C(=O)N2c2cc(OC)c(OC)c(OC)c2)c1 (relative stereo)
IC50 (MCF7 [1]): 171 µM | Activity (MCF7 [2]): 22%

COc1ccc([C@@H]2[C@H](Oc3ccccc3)C(=O)N2c2cc(OC)c(OC)c(OC)c2)cc1OC (relative stereo)
IC50 (MCF7 [1]): 26 µM | Activity (MCF7 [2]): 11.2%

COc1cc(N2C(=O)[C@@H](Oc3ccccc3)[C@H]2c2ccc(S(C)(=O)=O)cc2)cc(OC)c1OC (relative stereo)
IC50 (MCF7 [1]): 62 µM | Activity (MCF7 [2]): 10.2%

COc1cc(N2C(=O)[C@@H](Oc3ccccc3)[C@H]2c2cccc3ccccc23)cc(OC)c1OC (relative stereo)
IC50 (MCF7 [1]): 53 µM | Activity (MCF7 [2]): 4.6%

COc1cc([C@@H]2[C@H](Oc3ccccc3)C(=O)N2c2cc(OC)c(OC)c(OC)c2)cc(OC)c1OC (relative stereo)
IC50 (MCF7 [1]): 29 µM | Activity (MCF7 [2]): 0%

COc1ccc([C@@H]2[C@@H](Oc3ccccc3)C(=O)N2c2cc(OC)c(OC)c(OC)c2)cc1OP(=O)(O)O (relative stereo)
IC50 (MCF7 [1]): 23 µM

COc1ccc([C@@H]2[C@H](Oc3ccccc3)C(=O)N2c2cc(OC)c(OC)c(OC)c2)cc1NC(=O)CN (relative stereo)
IC50 (MCF7 [1]): 6.5 µM
